Measured values from ChEMBL document CHEMBL1124287, “Imidazole-pyridine bioisosterism: comparison of the inotropic activities of pyridine- and imidazole-substituted 6-phenyldihydropyridazinone cardiotonics” (1988).

What was measured:
Canis familiaris [1] = assay: Percent increase in heart rate was measured in anesthetized dogs; type: functional, Canis lupus familiaris
In short: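 Heart rate taken from a cardiometer triggered by the femoral arterial pressure pulse, in pentobarbital-anesthetized (35 mg/kg iv), ventilated mongrel dogs (7–14 kg). Escalating iv log doses at 5-min intervals. Reported as percent change from control at the inotropic ED50 dose.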

Canis familiaris [2] = assay: Heart contractility was measured in anesthetized dogs (iv); type: functional; conditions: Canis lupus familiaris
In short: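 Mongrel dogs of either sex (7–14 kg), pentobarbital-anesthetized (35 mg/kg iv), ventilated, kept at 37–38 °C. Right-ventricular Walton-Brodie strain-gauge arch at 50 g tension. Increasing log doses given iv via femoral vein at 5-min intervals, peak response recorded. ED50 (dose for 50% contractility rise) by linear regression, mean ± SEM. Separate animal group per drug.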

Canis familiaris [3] = assay: Percent decrease in mean arterial blood pressure was measured in anesthetized dogs; type: functional, Canis lupus familiaris
In short: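 Pentobarbital-anesthetized (35 mg/kg iv), ventilated mongrel dogs of either sex (7–14 kg). Mean arterial pressure recorded via femoral arterial catheter and pressure transducer. Log doses given iv at 5-min intervals. Value is percent change from control at the inotropic ED50 dose.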

O=C1CCC(c2ccc3c(c2)CCC(=O)N3)=NN1
Increase in HR (Canis familiaris [1]): 13.2%
ED50 (Canis familiaris [2]): 0.0032 mg/kg
Decrease in MAP (Canis familiaris [3]): 16.1%

O=C1CCC(c2ccc(-n3ccnc3)cc2)=NN1 [IMAZODAN]
Increase in HR (Canis familiaris [1]): 16.9%
ED50 (Canis familiaris [2]): 0.0501 mg/kg
Decrease in MAP (Canis familiaris [3]): 28.4%

O=C1CCC(c2ccc3c(c2)CCCN3)=NN1
Increase in HR (Canis familiaris [1]): 37%
Decrease in MAP (Canis familiaris [3]): 12%

O=C1CCC(c2ccc(-c3cccnc3)cc2)=NN1
Increase in HR (Canis familiaris [1]): 7.5%
ED50 (Canis familiaris [2]): 0.0194 mg/kg
Decrease in MAP (Canis familiaris [3]): 12.7%

O=C1CCC(c2ccc(-c3ccncc3)cc2)=NN1
Increase in HR (Canis familiaris [1]): 19.1%
ED50 (Canis familiaris [2]): 0.146 mg/kg
Decrease in MAP (Canis familiaris [3]): 29.9%

CC(=O)Nc1ccc(C2=NNC(=O)CC2)cc1
Increase in HR (Canis familiaris [1]): 8.8%
ED50 (Canis familiaris [2]): 0.0113 mg/kg
Decrease in MAP (Canis familiaris [3]): 15.1%

O=C1CCC(c2ccccc2)=NN1
Increase in HR (Canis familiaris [1]): 39.1%
ED50 (Canis familiaris [2]): 6.33 mg/kg
Decrease in MAP (Canis familiaris [3]): 24.9%

O=C1CCC(c2ccc(-c3ccccc3)cc2)=NN1
Increase in HR (Canis familiaris [1]): 18.8%
ED50 (Canis familiaris [2]): 0.513 mg/kg
Decrease in MAP (Canis familiaris [3]): 20.9%
